{"data": "Measurements collected from several papers", "note": "Each line is one published result; the experiments were not run side by side."}
{"Compound": "COc1ccc(NC(=O)Nc2ccc(-c3cn(Cc4ccc(Cl)cc4)nn3)cc2)cc1", "target or system": "PC-9", "test": "cell growth or viability, CCK-8", "setting": "50 µM, 72 h", "endpoint": "viability", "result": "87.3%"}
{"Compound": "C[C@H](N)C(=O)Nc1ccccc1/N=c1\\cc(-c2ccc3c(c2)OCCO3)oc2cc(F)ccc12", "target or system": "HCT-116", "test": "cell growth or viability, CCK-8", "setting": "1 µM", "endpoint": "inhibition", "result": "5.4%"}
{"Compound": "Oc1cc(O)c2c(c1)O[C@H](c1cc(O)c(O)c(O)c1)[C@@H](O)C2", "target or system": "Streptococcus mutans", "test": "microbial killing, broth dilution", "endpoint": "MBC", "result": "400 µg/mL"}
{"Compound": "O=C(Nc1ccccc1/N=c1\\cc(-c2ccc3c(c2)OCO3)oc2ccccc12)N1CCNCC1", "target or system": "HCT-116", "test": "cell growth or viability, CCK-8", "setting": "1 µM", "endpoint": "inhibition", "result": "15.1%"}
{"Compound": "Cc1nc(Nc2ncc(C(=O)Nc3c(C)cccc3Cl)s2)cc(N2CC[C@H](O)C2)n1", "target or system": "JVM13", "test": "cell growth or viability, ATP luminescence", "setting": "10 µM, 72 h", "endpoint": "inhibition", "result": "32%"}
{"Compound": "O=C1O[C@H]2[C@@H]3OC(=O)c4cc(O)c(O)c(O)c4-c4c(O)c(O)c5oc(=O)c6c(c(O)c(O)c7oc(=O)c4c5c76)-c4c(cc(O)c(O)c4O)C(=O)OC[C@H]3OC(O)[C@@H]2OC(=O)c2cc(O)c(O)c(O)c2-c2c1cc(O)c(O)c2O (mixture of isomers)", "target or system": "Streptococcus mutans", "test": "microbial killing, broth dilution", "endpoint": "MBC", "result": "200 µg/mL"}
{"Compound": "CC1(C)S[C@@H]2[C@H](NC(=O)[C@H](N)c3ccccc3)C(=O)N2[C@H]1C(=O)O", "target or system": "Streptococcus pyogenes", "test": "microbial growth", "setting": "clinical isolate", "endpoint": "MIC90", "result": "0.5 µg/mL"}
{"Compound": "CCOc1ccc(Nc2c3c(nc4ccccc24)CCC3)cc1", "target or system": "Leishmania infantum", "test": "parasite growth, MTT", "setting": "promastigote", "endpoint": "EC50", "result": "645 nM"}
{"Compound": "CC[C@H]1OC(=O)[C@H](C)[C@@H](O[C@H]2C[C@@](C)(OC)[C@@H](O)[C@H](C)O2)[C@H](C)[C@@H](O[C@@H]2O[C@H](C)C[C@H](N(C)C)[C@H]2O)[C@](C)(O)C[C@@H](C)/C(=N\\OCOCCOC)[C@H](C)[C@@H](O)[C@]1(C)O", "target or system": "Streptococcus pyogenes", "test": "microbial growth", "setting": "clinical isolate", "endpoint": "MIC90", "result": "2 µg/mL"}
{"Compound": "NCC(=O)Nc1ccccc1/N=c1\\cc(-c2ccc3c(c2)OCO3)oc2ccccc12", "target or system": "HCT-116", "test": "cell growth or viability, CCK-8", "setting": "1 µM", "endpoint": "inhibition", "result": "4.94%"}
{"Compound": "O=c1oc2c(O)c(O)cc3c(=O)oc4c(O)c(O)cc1c4c23", "target or system": "Streptococcus mutans", "test": "microbial killing, broth dilution", "endpoint": "MBC", "result": "200 µg/mL"}
{"Compound": "C[C@@H]1[C@H](O)[C@@H](C)/C=C/C=C/C=C/C=C/C=C/C=C/C=C/[C@H](O[C@@H]2O[C@H](C)[C@@H](O)[C@H](N)[C@@H]2O)C[C@@H]2O[C@](O)(C[C@@H](O)C[C@@H](O)[C@H](O)CC[C@@H](O)C[C@@H](O)CC(=O)O[C@H]1C)C[C@H](O)[C@H]2C(=O)O", "target or system": "Leishmania infantum", "test": "parasite growth, MTT", "setting": "promastigote", "endpoint": "EC50", "result": "1500 nM"}
{"Compound": "COc1ccc2/c(=N/c3ccccc3NC(=O)[C@@H](N)CO)cc(-c3ccc4c(c3)OCCO4)oc2c1", "target or system": "HCT-116", "test": "cell growth or viability, CCK-8", "setting": "1 µM", "endpoint": "inhibition", "result": "14.7%"}
